Results from ChEMBL document CHEMBL2157989, “Synthesis and biological evaluation of antibody conjugates of phosphate prodrugs of cytotoxic DNA alkylators for the targeted treatment of cancer” (J Med Chem, 2012).
Converted amounts (≈) assume the structure as drawn. Blank lines part the entries; values can stand above or below the molecule they belong to. The source made the active and inactive calls. The calls are words filed in the database; no cut-off is given here.

Experiments:
[1] = Solubility in dichloromethane at 1.5 mg sonicated for 45 mins followed by centrifugation for 45 mins by UV/Vis spectroscopy; type: physicochemical; conditions: 0.75 h
[2] = Solubility in THF at 1.5 mg sonicated for 45 mins followed by centrifugation for 45 mins by UV/Vis spectroscopy; type: physicochemical; conditions: 0.75 h
[3] = Solubility of the compound in 5% DMA and 95% buffer at pH 7 at 1.5 mg sonicated for 45 mins followed by centrifugation for 45 mins by UV/Vis spectroscopy; type: physicochemical
Outline: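 For buffers with 5% or less DMA, a 50 mM stock of compound in DMA is diluted 20–100 times into pH 7.0 buffer. It is then sonicated for 45 min and centrifuged at 1400g for 45 min. Supernatant is quantified by UV/vis at 340 nm, with ε of 41500 (DC1–SR₂ compounds) or 34500 M⁻¹ cm⁻¹ (phosphate prodrugs).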

[4] = Cytotoxicity against human NAMALWA cells assessed as cell survival after 72 hrs by clonogenic assay; type: functional, cell-based; conditions: NAMALVA
Outline: (§1)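 Cells were kept in RPMI 1640 with 10% heat-inactivated FBS at 37 °C and 6% CO₂. They were plated at 1000–5000 cells/well and exposed to 0–3 nM test agent for 72 h. Medium was then replaced and colonies grew for 7–10 days in total after plating. Colonies were fixed and stained with 0.2% crystal violet in 10% formalin/PBS, then counted. Surviving fraction = colonies in treated wells / colonies in control wells; IC₅₀ was taken from this.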

[5] = Solubility of the compound in 100% buffer at pH 7 at 1.5 mg sonicated for 45 mins followed by centrifugation for 45 mins by UV/Vis spectroscopy; type: physicochemical
[6] = Solubility in toluene at 1.5 mg sonicated for 45 mins followed by centrifugation for 45 mins by UV/Vis spectroscopy; type: physicochemical; conditions: 0.75 h
Outline: (§2)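 Solid compound (~1.5 mg) in the stated solvent was sonicated 45 min, then centrifuged at 1400g for 45 min. The supernatant concentration was read by UV/vis at 340 nm, using ε = 41500 M⁻¹ cm⁻¹ for the free phenols and 34500 M⁻¹ cm⁻¹ for the phosphate prodrugs (pH 7.0 values).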

[7] = Solubility in DMA at 1.5 mg sonicated for 45 mins followed by centrifugation for 45 mins by UV/Vis spectroscopy; type: physicochemical; conditions: 0.75 h; outline: as §2
[8] = Solubility in ethanol at 1.5 mg sonicated for 45 mins followed by centrifugation for 45 mins by UV/Vis spectroscopy; type: physicochemical; conditions: 0.75 h; outline: as §2
[9] = Solubility of the compound in 20% DMA and 80% buffer at pH 7 at 1.5 mg sonicated for 45 mins followed by centrifugation for 45 mins by UV/Vis spectroscopy; type: physicochemical
Outline: (§3)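 About 1.5 mg of compound is sonicated for 45 min in pH 7.0 buffer containing 10% or 20% DMA, then centrifuged at 1400g for 45 min. Supernatant concentration is read by UV/vis at 340 nm. ε at pH 7.0 is 41500 M⁻¹ cm⁻¹ for DC1–SR₂ compounds and 34500 M⁻¹ cm⁻¹ for phosphate prodrugs.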

[10] = Solubility in acetone at 1.5 mg sonicated for 45 mins followed by centrifugation for 45 mins by UV/Vis spectroscopy; type: physicochemical; conditions: 0.75 h
[11] = Solubility in DMF at 1.5 mg sonicated for 45 mins followed by centrifugation for 45 mins by UV/Vis spectroscopy; type: physicochemical; conditions: 0.75 h; outline: as §2
HL-60 = test: Cytotoxicity against human HL60 cells assessed as cell survival after 72 hrs by clonogenic assay; type: functional, cell-based; conditions: HL-60, 72 h; outline: as §1
COLO 205 = test: Cytotoxicity against human COLO205 cells assessed as cell survival after 72 hrs by clonogenic assay; type: functional, cell-based; conditions: COLO 205, 72 h; outline: as §1
[12] = Solubility in DMSO at 1.5 mg sonicated for 45 mins followed by centrifugation for 45 mins by UV/Vis spectroscopy; type: physicochemical; conditions: 0.75 h; outline: as §2
[13] = Solubility of the compound in 10% DMA and 90% buffer at pH 7 at 1.5 mg sonicated for 45 mins followed by centrifugation for 45 mins by UV/Vis spectroscopy; type: physicochemical; outline: as §3
[14] = Solubility in ethyl acetate at 1.5 mg sonicated for 45 mins followed by centrifugation for 45 mins by UV/Vis spectroscopy; type: physicochemical; conditions: 0.75 h; outline: as §2
[15] = Solubility in water at 1.5 mg sonicated for 45 mins followed by centrifugation for 45 mins by UV/Vis spectroscopy; type: physicochemical; conditions: 0.75 h; outline: as §2
[16] = Solubility in dioxane at 1.5 mg sonicated for 45 mins followed by centrifugation for 45 mins by UV/Vis spectroscopy; type: physicochemical; conditions: 0.75 h
[17] = Solubility in methanol at 1.5 mg sonicated for 45 mins followed by centrifugation for 45 mins by UV/Vis spectroscopy; type: physicochemical; conditions: 0.75 h; outline: as §2
[18] = Solubility in hexane at 1.5 mg sonicated for 45 mins followed by centrifugation for 45 mins by UV/Vis spectroscopy; type: physicochemical; conditions: 0.75 h; outline: as §2
[19] = Solubility in chloroform at 1.5 mg sonicated for 45 mins followed by centrifugation for 45 mins by UV/Vis spectroscopy; type: physicochemical; conditions: 0.75 h; outline: as §2
Ramos [20] = test: Cytotoxicity against human Ramos cells assessed as cell survival after 72 hrs by clonogenic assay; type: functional, cell-based; outline: as §1
[21] = Prodrug activation assessed as enzyme-mediated compound dephosphorylation in presence of bovine semen prostatic acid phosphatase P3147 at pH 7.4 by HPLC; conditions: cattle, isolated protein
[22] = Solubility in water containing 5% DMSO at 1.5 mg sonicated for 45 mins followed by centrifugation for 45 mins by UV/Vis spectroscopy; type: physicochemical; conditions: 0.75 h
[23] = Prodrug activation assessed as enzyme-mediated compound dephosphorylation in presence of porcine intestine mucosa alkaline phosphatase P4002 at pH 7.4 by HPLC; conditions: pig, isolated protein
[24] = Solubility in water containing 5% DMA at 1.5 mg sonicated for 45 mins followed by centrifugation for 45 mins by UV/Vis spectroscopy; type: physicochemical; conditions: 0.75 h
[25] = Solubility in water containing 5% THF at 1.5 mg sonicated for 45 mins followed by centrifugation for 45 mins by UV/Vis spectroscopy; type: physicochemical; conditions: 0.75 h
[26] = Prodrug activation assessed as enzyme-mediated compound dephosphorylation in presence of porcine kidney alkaline phosphatase P4439 at pH 7.4 by HPLC; conditions: pig, isolated protein
[27] = Solubility in water containing 5% dioxane at 1.5 mg sonicated for 45 mins followed by centrifugation for 45 mins by UV/Vis spectroscopy; type: physicochemical; conditions: 0.75 h
[28] = Prodrug activation assessed as enzyme-mediated compound dephosphorylation in presence of rabbit intestine alkaline phosphatase P2256 at pH 7.4 by HPLC; conditions: isolated protein
[29] = Solubility in water containing 5% acetone at 1.5 mg sonicated for 45 mins followed by centrifugation for 45 mins by UV/Vis spectroscopy; type: physicochemical; conditions: 0.75 h
[30] = Prodrug activation assessed as enzyme-mediated compound dephosphorylation in presence of calf intestine alkaline phosphatase P7923 at pH 7.4 by HPLC; conditions: cattle, isolated protein
[31] = Prodrug activation assessed as enzyme-mediated compound dephosphorylation in presence of human semen prostatic acid phosphatase P1649 at pH 7.4 by HPLC; conditions: isolated protein
Ramos [32] = test: Antitumor activity against human Ramos cells xenografted in CB17 SCID mouse assessed as reduction in tumor growth rate at 75 ug/kg, iv dosed as qdx5 regime starting 7 days post xenograft; type: functional, organism-based
Outline: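 Female CB 17 SCID mice, five weeks old, were given Ramos cells subcutaneously under the right shoulder (5 × 10⁶ cells/mouse in 0.1 mL serum-free medium). Tumors grew 7 days to about 100 mm³. Mice were randomized, six per group. Dosing was 75 μg/kg (drug basis) qd ×5, given intravenously, with phosphate-buffered saline as vehicle control. Tumors were measured in three dimensions twice weekly, with volume = ½(l×w×h); body weight was also taken twice weekly.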

[33] = Prodrug activation assessed as enzyme-mediated compound dephosphorylation in presence of bovine kidney alkaline phosphatase P4653 at pH 7.4 by HPLC; conditions: cattle, isolated protein
[34] = Prodrug activation assessed as enzyme-mediated compound dephosphorylation in presence of bovine alkaline phosphatase P8361 at pH 7.4 by HPLC; conditions: cattle, isolated protein
[35] = Prodrug activation assessed as enzyme-mediated compound dephosphorylation in presence of bovine intestinal mucosa alkaline phosphatase P7640 at pH 7.4 by HPLC; conditions: cattle, isolated protein
[36] = Prodrug activation assessed as enzyme-mediated compound dephosphorylation in presence of calf intestine mucosa alkaline phosphatase P79390 at pH 7.4 by HPLC; conditions: cattle, isolated protein
[37] = Prodrug activation assessed as enzyme-mediated compound dephosphorylation in presence of wheat germ acid phosphatase Sigma P3627 at pH 7.4 by HPLC; conditions: isolated protein
[38] = Stability of the compound in 5 % DMA assessed as cyclopropyl ring formation incubated for 1 yr at room temperature at pH 7 by HPLC analysis; type: physicochemical; conditions: buffer, pH 7, 8766 h
Outline: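 Phosphate prodrug is stored for one year at room temperature in phosphate buffer containing 5% DMA at pH ~7. Conversion to the ring-closed cyclopropyl form is monitored by HPLC.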

[39] = Solubility in water containing 5% DMF at 1.5 mg sonicated for 45 mins followed by centrifugation for 45 mins by UV/Vis spectroscopy; type: physicochemical; conditions: 0.75 h
[40] = Prodrug activation assessed as enzyme-mediated compound dephosphorylation in presence of human placenta alkaline phosphatase from P3895 at pH 7.4 by HPLC; conditions: isolated protein
[41] = Prodrug activation assessed as enzyme-mediated compound dephosphorylation in presence of canine intestine alkaline phosphatase P8639 at pH 7.4 by HPLC; conditions: dog, isolated protein
[42] = Prodrug activation assessed as enzyme-mediated compound dephosphorylation in presence of bovine liver alkaline phosphatase P7034 at pH 7.4 by HPLC; conditions: cattle, isolated protein

solubility [1]: Insoluble
solubility [2]: soluble
solubility at 0.75 h [3]: < 1 µM
solubility at 0.75 h [5]: < 0.1 µM
solubility [6]: Insoluble
solubility [7]: soluble
solubility [8]: Insoluble
solubility at 0.75 h [9]: 3 µM (≈ 2.18 µg/mL)
solubility [10]: soluble
solubility [11]: soluble
solubility [12]: soluble
solubility at 0.75 h [13]: 1 µM (≈ 0.726 µg/mL)
solubility [14]: Insoluble
solubility [15]: Insoluble
solubility [16]: soluble
solubility [17]: Insoluble
solubility [18]: Insoluble
solubility [19]: Insoluble
Compound: CSSC(C)(C)CCC(=O)Nc1ccc2[nH]c(C(=O)Nc3ccc4[nH]c(C(=O)N5C[C@@H](CCl)c6c5cc(O)c5ccccc65)cc4c3)cc2c1
IC50 [4]: 21 pM
IC50 (HL-60): 25 pM
IC50 (COLO 205): 220 pM
IC50 (Ramos [20]): 18 pM

solubility [1]: Insoluble
Drug metabolism [21]: Active
solubility [6]: Insoluble
solubility [7]: soluble
solubility [8]: Insoluble
solubility [22]: soluble
solubility [11]: soluble
Drug metabolism [23]: Active
solubility [24]: soluble
solubility [25]: soluble
Drug metabolism [26]: Active
solubility [12]: soluble
solubility [27]: soluble
Drug metabolism [28]: Active
solubility [29]: soluble
Drug metabolism [30]: Active
Drug metabolism [31]: Active
Drug metabolism [33]: Active
Drug metabolism [34]: Active
solubility [14]: Insoluble
Drug metabolism [35]: Active
Drug metabolism [36]: Active
solubility [15]: Insoluble
Drug metabolism [37]: Active
Drug degradation [38]: 3%
solubility [17]: Insoluble
solubility [18]: Insoluble
solubility [39]: soluble
Drug metabolism [40]: Active
solubility [19]: Insoluble
Drug metabolism [41]: Active
Drug metabolism [42]: Active
Compound: CC(C)(S)CCC(=O)Nc1ccc2[nH]c(C(=O)Nc3ccc4[nH]c(C(=O)N5C[C@@H](CCl)c6c5cc(OP(=O)(O)O)c5ccccc65)cc4c3)cc2c1
Activity (Ramos [32]): inactive
